Pf Dd2 inh = blocks growth of Plasmodium falciparum Dd2 parasites; actives 2.3% (n = 94,000); P. falciparum Dd2 growth, SYBR Green, 72 h; hits give low values; activity change, % at 10 µM; in the data active = activity change below about -80%; inconclusive = no clear call, values can overlap the other calls
GASC1 inh = blocks human GASC-1 (KDM4C) demethylase activity; Q9H3R0; GST-KDM4C 2-372, H3K9me3 peptide, LANCE TR-FRET; inhibition, % at 12.5 µM; actives 0.15% (n = 96,000); AID 720574;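 active = mean replicate inhibition above about 25%, with at least 55% of replicates also reaching it, limit read from the data, passing the limit was not always enough; inconclusive = only one of those two conditions met; inactive = neither condition met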
Target sequence (Q9H3R0 2-372 limits assumed): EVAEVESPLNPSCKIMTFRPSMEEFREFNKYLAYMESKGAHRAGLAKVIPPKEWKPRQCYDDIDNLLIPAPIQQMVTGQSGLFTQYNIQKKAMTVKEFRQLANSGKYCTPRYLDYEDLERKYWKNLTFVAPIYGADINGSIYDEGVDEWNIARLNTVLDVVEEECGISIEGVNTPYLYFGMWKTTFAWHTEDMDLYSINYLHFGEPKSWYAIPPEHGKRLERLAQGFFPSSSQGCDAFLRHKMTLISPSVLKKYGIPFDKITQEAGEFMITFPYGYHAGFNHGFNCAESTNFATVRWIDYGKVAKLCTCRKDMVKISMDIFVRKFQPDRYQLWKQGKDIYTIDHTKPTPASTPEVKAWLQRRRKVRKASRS
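Material: GST-tagged GASC-1 (JMJD2C) catalytic fragment, aa 2-372 / Quantity: enzyme final amount 10 nM / Medium: HEPES buffer, pH 7.5, plus ascorbate / Doses: one test concentration per compound / Incubation: 30 min reaction, 60 min detection, RT / Measured by: LANCE TR-FRET / Read-out: inhibition from TR-FRET ratio decrease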
IDH1 mut inh = inhibitors of human IDH1 R132H; O75874; IDH1 R132H reductase, diaphorase/resazurin fluorescence, 60 min; inhibition, % at 10 µM; actives 0.18% (n = 70,000); in the data active = inhibition above about 34%; inconclusive = no clear call, values can overlap the other calls; inactive = below about 11%
T cruzi growth-1 = inhibitors of T. cruzi proliferation; T. cruzi beta-gal in NIH3T3, GalScreen luminescence, 90 h; inhibition, % at 8.34 µM; actives 5.9% (n = 77,000); AID 624255;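 active = mean inhibition above about 93%, with at least 55% of replicates each passing it, limit read from the data, passing the limit was not always enough; inconclusive = only one of those two conditions holds; inactive = neither condition holds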
T cruzi growth-2 = Trypanosoma cruzi proliferation inhibition | shares compounds with T cruzi growth-1 | T. cruzi beta-gal in NIH3T3, GalScreen luminescence, 90 h | inhibition, % at 8.35 µM | actives 72% (n = 5,600);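 active = mean replicate inhibition above about 95% and at least 55% of replicates individually reaching it, limit read from the data; inconclusive = only one of the two criteria is met; inactive = neither criterion is met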
T cruzi growth-3 = blocks T. cruzi growth in NIH3T3 host cells | actives 21% (n = 5,600) | T. cruzi beta-gal in NIH3T3, GalScreen luminescence, 90 h | inhibition, % at 2.09 µM | shares compounds with T cruzi growth-1;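 active = mean inhibition above about 95%, with at least 55% of replicates also reaching it, limit read from the data; inconclusive = meets just one of the two conditions; inactive = meets neither condition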
NIH3T3 tox = NIH/3T3 (mouse) viability loss; shares compounds with T cruzi growth-1; NIH/3T3 viability, CellTiter-Glo ATP luminescence, 90 h; cytotoxicity (signal decrease), % at 8.35 µM; actives 14% (n = 5,600);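 active = mean signal decrease across replicates above about 35% based on untreated-well scatter, with enough replicates individually passing, limit read from the data; inconclusive = no rule stated though some were filed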
NIH3T3 tox 2 = NIH/3T3 (mouse) viability loss; actives 56% (n = 5,600); shares compounds with T cruzi growth-1; NIH/3T3 viability, CellTiter-Glo ATP luminescence, 90 h; inhibition, % at 24.9 µM;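 active = mean loss of cell viability signal at or above a set limit, and enough replicates individually reaching it; inconclusive = meets only the mean limit or only the replicate share; inactive = meets neither condition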
Each line names hits and unclear results; the compound was inactive in the other large screens (follow-up assays come after a bar, where shown). Hits are enriched below; roughly 5.8% of the tested compounds scored in any of these assays.

O=C(Cc1cccnc1)N1CCCCN2[C@H](CO)[C@H](c3ccc(/C=C/c4ccccc4)cc3)[C@H]2C1	none (no result: IDH1 mut inh)
O=C(Cc1ccccc1)N1CCCCN2[C@H](CO)[C@@H](c3ccc(C#Cc4ccccc4)cc3)[C@H]2C1	T cruzi growth-1 117.9 (no result: IDH1 mut inh) | T cruzi growth-2 97.1 | T cruzi growth-3 inactive | NIH3T3 tox 57.7 | NIH3T3 tox 2 104.7
COc1ccc(C#Cc2ccc([C@H]3[C@H]4CN(C(=O)Cc5ccccc5)CCCCN4[C@H]3CO)cc2)cc1	none (no result: IDH1 mut inh)
N#Cc1cccc(-c2ccc([C@H]3[C@H]4CN(C(=O)Cc5ccncc5)CCCCN4[C@H]3CO)cc2)c1	T cruzi growth-1 105.4 (no result: IDH1 mut inh) | T cruzi growth-2 inactive | T cruzi growth-3 inactive | NIH3T3 tox inactive | NIH3T3 tox 2 46.6
COc1ccc(C#Cc2ccc([C@@H]3[C@H](CO)N4CCCCN(C(=O)Cc5cccnc5)C[C@@H]34)cc2)cc1	T cruzi growth-1 112.1 (no result: IDH1 mut inh) | T cruzi growth-2 106.6 | T cruzi growth-3 inactive | NIH3T3 tox 39.0 | NIH3T3 tox 2 103.7
O=C(Cc1cccnc1)N1CCCCN2[C@H](CO)[C@@H](c3ccc(/C=C/c4ccccc4)cc3)[C@H]2C1	T cruzi growth-1 105.1 (no result: IDH1 mut inh) | T cruzi growth-2 108.7 | T cruzi growth-3 inactive | NIH3T3 tox inactive | NIH3T3 tox 2 103.6
CCCN1[C@@H]2Cn3c(ccc(-c4ccc(OC)cc4)c3=O)[C@H]1[C@@H](C(=O)OC)[C@@H]2CO	none (no result: IDH1 mut inh)
O=C(Cc1ccncc1)N1CCCCN2[C@H](CO)[C@H](c3ccc(C#Cc4ccccc4F)cc3)[C@H]2C1	T cruzi growth-1 inconclusive (no result: IDH1 mut inh) | T cruzi growth-2 103.8 | T cruzi growth-3 inactive | NIH3T3 tox inactive | NIH3T3 tox 2 102.8
COc1ccc(C#Cc2ccc([C@@H]3[C@@H](CO)N4CCCCN(C(=O)Cc5cccnc5)C[C@H]34)cc2)cc1	T cruzi growth-1 100.2 (no result: IDH1 mut inh) | T cruzi growth-2 106.2 | T cruzi growth-3 inactive | NIH3T3 tox inactive | NIH3T3 tox 2 105.1
N#Cc1cccc(-c2ccc([C@@H]3[C@H]4CN(C(=O)Cc5ccccc5)CCCCN4[C@H]3CO)cc2)c1	none (no result: IDH1 mut inh)
CCC(O)CC1CCCC(CC(O)c2ccccc2)N1C (centres undefined)	none (no result: Pf Dd2 inh, GASC1 inh, T cruzi growth-1)
O=C(Cc1ccncc1)N1CCCCN2[C@@H](CO)[C@@H](c3ccc(C#Cc4ccccc4F)cc3)[C@@H]2C1	none (no result: IDH1 mut inh)
N#Cc1cccc(-c2ccc([C@H]3[C@H]4CN(C(=O)Cc5ccccc5)CCCCN4[C@H]3CO)cc2)c1	T cruzi growth-1 inconclusive (no result: IDH1 mut inh) | T cruzi growth-2 inactive | T cruzi growth-3 inactive | NIH3T3 tox inactive | NIH3T3 tox 2 inactive
O=C(Cc1ccccc1)N1CCCCN2[C@H](CO)[C@@H](c3ccc(C#Cc4ccccc4)cc3)[C@@H]2C1	T cruzi growth-1 106.4 (no result: IDH1 mut inh) | T cruzi growth-2 99.8 | T cruzi growth-3 inactive | NIH3T3 tox inactive | NIH3T3 tox 2 105.5
